# S1P1 ag-PAM = S1P1 agonists and agonism potentiators, primary screen, cell-based, primary and confirmation screens, CRE-bla reporter | Sphingosine 1-phosphate receptor 1 (Homo sapiens), P21453 | 56,000 tested, 0.57% active | activation, % at 9.5 µM | S1P1 CRE-bla cells, forskolin, beta-lactamase FRET, potentiator mode; S1P1 agonist co-added at EC20, 2 nM; 100% = saturating reference agonist, 0% = basal;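 active means activation above a cutoff set at the mean activation of all tested compounds plus 3 SD, cut at about 54% in these data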;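 further: forskolin at 4 µM as EC80 and the EC20 agonist is SEW2871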
# 5HT1E antag = 5-HT1E receptor antagonists, primary screen, cell-based, HTS; 5-hydroxytryptamine receptor 1E (Homo sapiens), P28566; CHO 5-HT1E Ga15 NFAT-bla reporter, FRET, antagonist; inhibition, % at 6 µM; 65,000 tested, 0.99% active; AID 571, 2007;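 active means inhibition above a set limit, the mean inhibition across every tested compound plus 3 SD, cut at about 29% in these data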;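 further: signal is the 460 over 535 nm emission ratio of beta-lactamase substrate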
# S1P3 ag = human S1P3 receptor agonists, primary screen, cell-based, primary and confirmation, NFAT-BLA reporter; Sphingosine 1-phosphate receptor 3 (Homo sapiens), Q99500; S1P3 NFAT-BLA reporter cells, agonism, FRET ratio; relative to 1 µM S1P, basal subtracted; activation, % at 4.5 µM; 60,000 tested, 0.1% active; AID 373, 2006;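 active means activation above the screen-wide mean plus 3 SD, cut at about 4.5% in these data, passing the limit was not always enough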
#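 Benchmarks: high control 1 µM S1P / System: stable CHO line with human S1P3, Gα16, NFAT-BLA reporter / Dosing: single compound concentration, 4.5 µM final / Timing: 4 h compound at 37 °C, 2 h substrate at RT / Measured by: FRET β-lactamase substrate fluorescence, excitation 405 nm, 460/535 nm emission ratio, background-subtracted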
# HTR1A agonist = human 5-HT1a receptor agonists, primary screen, cell-based, CHO, Ga15 NFAT-bla reporter; CHO 5-HT1a Ga15 NFAT-bla reporter, FRET ratio; 0% basal, 100% maximal reference agonist; activation, % at 10 µM; 65,000 tested, 0.56% active; AID 567, 2006;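 active means activation above the screen-wide mean activation plus 3 SD, cut at about 19% in these data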
# Target sequence (P08908 whole entry, looked up): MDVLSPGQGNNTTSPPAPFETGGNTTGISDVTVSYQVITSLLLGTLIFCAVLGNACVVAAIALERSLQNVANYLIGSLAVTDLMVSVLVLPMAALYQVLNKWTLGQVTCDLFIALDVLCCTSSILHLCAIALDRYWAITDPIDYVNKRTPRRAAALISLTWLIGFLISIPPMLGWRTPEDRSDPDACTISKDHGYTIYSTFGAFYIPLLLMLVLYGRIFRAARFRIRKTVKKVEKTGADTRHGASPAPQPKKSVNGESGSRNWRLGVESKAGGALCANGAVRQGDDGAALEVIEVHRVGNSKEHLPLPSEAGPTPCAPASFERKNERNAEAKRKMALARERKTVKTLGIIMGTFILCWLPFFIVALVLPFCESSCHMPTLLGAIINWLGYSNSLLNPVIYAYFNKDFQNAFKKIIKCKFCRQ
# 5-HT1A blocker = human 5-HT1a receptor antagonists, primary screen, cell-based, CHO, Ga15 NFAT-bla reporter; CHO 5-HT1a Ga15 NFAT-bla reporter, antagonist mode; 5-hydroxytryptamine receptor 1A (Homo sapiens), P08908; 62,000 tested, 0.68% active; inhibition, % at 10 µM; AID 612, 2007;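 active means inhibition above the mean of all tested compounds plus 3 SD, cut at about 43% in these data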;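 further: receptor stimulated by 5-CT agonist at 100 nM near EC80; beta-lactamase reporter measured by ratiometric fluorescence of a cleavable substrate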
# 5HT1E ag = 5-HT1E receptor agonists, primary screen, cell-based, HTS; 5-hydroxytryptamine receptor 1E (Homo sapiens), P28566; CHO 5-HT1E Ga15 NFAT-bla reporter, FRET; 0% DMSO wells, 100% control agonist wells; activation, % at 6 µM; 65,000 tested, 0.69% active;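 active means activation above a set limit, the screen-wide mean activation plus 3 SD, cut at about 8.5% in these data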
# Hits are given with their value; - = inactive; . = no result shown. In the library only some 3% were active in any assay of this set; here they are far more common.
SMILES,S1P1 ag-PAM,5HT1E antag,S1P3 ag,HTR1A agonist,5-HT1A blocker,5HT1E ag
CCC1Oc2ccccc2N(CC(=O)Nc2ccc(OC)cc2OC)C1=O (configuration not stated),.,-,.,-,-,-
COc1ccc(CC(=O)Nc2cc(C)c3c(=O)oc4ccccc4c3n2)cc1,-,-,-,-,-,-
CC(=O)c1cc2c(cc1NC(=O)CN1CCN(c3cccc(C(F)(F)F)c3)CC1)OCO2,.,-,.,-,-,-
Cc1cc(Nc2cccc(F)c2)nc(-c2ccccc2O)n1,-,31.1,-,-,-,-
COC(=O)c1ccc(C)c(NS(=O)(=O)c2ccc3c(c2)OCCO3)c1,-,60.2,-,-,-,-
O=C(Nc1ccc(N2CCCC2)c(Cl)c1)c1ccc(Br)o1,96.6,-,-,-,-,-
CCCCNC1C(CC)C(CCC)C(C#N)(C#N)C1(C#N)C#N (configuration not stated),-,37.5,-,-,63.0,-
Cc1sc2nc(C3CC3)nc(NCCNS(C)(=O)=O)c2c1C,-,38.8,-,-,-,-
COC(=O)/C=C/S(=O)(=O)c1ccc(NC(C)=O)cc1,-,66.7,-,-,81.6,-
CCc1ccc(NC(=O)Cn2c(SC)nc3ccccc32)cc1,-,-,-,-,-,53.7
CC(=O)Nc1ccc(CN2CCN(c3cccc(C(F)(F)F)c3)CC2)cc1,-,-,-,-,-,22.8
CCOC(=O)C1CCN(c2ncnc3c2cnn3-c2ccccc2)CC1,-,-,-,30,-,-
N#Cc1nc(-c2ccco2)oc1NCCc1ccccc1,-,-,-,-,-,-
CC1CCCN(C(=O)c2cc(F)c(F)cc2Cl)C1 (configuration not stated),-,-,-,-,-,-
CSc1nc2[nH]c3c(c2c2nnnn12)CCCC3,-,35.8,-,-,.,-
COc1cccc(C(=O)OCn2nnc3ccccc3c2=O)c1OC,-,33.1,-,-,-,-
C=CCNc1nc2c3ccccc3n(C(C)=O)c2s1,-,-,-,-,-,-
CCCSc1nc(N2CCOCC2)c2c(c1C#N)CCCC2,-,-,23.2,-,.,-
CCCCCOc1ccc(N2C(=O)CC(N(O)c3ccccc3)C2=O)cc1 (configuration not stated),-,-,-,-,-,-
O=C(Nc1ccc(S(=O)(=O)N2CCN(Cc3ccccc3)CC2)cc1)c1cnccn1,-,-,-,-,-,-
Clc1ccc2[nH]c3c(NCCCN4CCOCC4)ncnc3c2c1,-,-,-,-,.,-
Cc1cc(C(=O)CSc2nnc(-c3ccccc3)n2-c2ccccc2)c(C)n1-c1ncn[nH]1,90,-,-,-,-,-
CCC(=O)N1CCN(c2ccc(NC(=O)c3cc4ccccc4o3)cc2Cl)CC1,.,35.8,-,-,-,-
CCN1C(=O)C(C)S/C1=N\S(=O)(=O)c1ccc(Cl)s1 (configuration not stated),-,-,-,-,-,-
Cc1cccc(N2CCN(C(=O)CSCc3c(C)noc3C)CC2)c1C,82,-,-,-,-,-
N#Cc1cc2c(=O)n3ccccc3nc2n(Cc2cccnc2)c1=O,-,-,-,37.0,-,-
CC(=O)C1=C(O)C=C(c2ccco2)CC1c1ccco1 (configuration not stated),-,-,-,-,-,-
COc1ccc(OC)c(NS(=O)(=O)c2ccc(N3CCCC3=O)cc2)c1,-,48,-,-,.,-
